Measurements as given in PMC2886590 (Journal of molecular biology, 2010).

Target: MLL PHD3 finger (Homo sapiens, UniProt Q03164)
Assay: NMR titration of histone peptides
Type: binding
Conditions: 0.2 mM 15N-labeled PHD3, 12-mer histone tail peptide, 298K
Outline: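 PHD3 finger (residues 1565-1627, wild type or mutant) was expressed as a GST fusion in E. coli BL21(DE3) pLysS grown in 15NH4Cl minimal medium. It was affinity-purified, GST-cleaved, size-exclusion purified and held in 25 mM d11-Tris pH 6.8, 150 mM KCl, 10 mM deuterated DTT and 7% 2H2O. 12-mer histone tail peptides were added stepwise to 0.2 mM protein, and normalized chemical shift changes were tracked in 1H,15N HSQC spectra.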

Sequence of MLL PHD3 finger (Q03164 1565-1627): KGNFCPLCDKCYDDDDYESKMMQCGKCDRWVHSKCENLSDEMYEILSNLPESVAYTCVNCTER

exchange regime on NMR time scale: intermediate-to-fast exchange regime
Substance: H3K4me3: histone H3 tail peptide trimethylated at lysine 4 (biotinylated residues 1-21; 12-mer for NMR)
